CHRM5 antagonist: CHRM5 antagonism in calcium assay | P08912 | CHO-hM5 cells, Fluo-8 calcium fluorescence, ACh EC80 | inhibition, % at 3 µM | 0.59% of 360,000 active | AID 624040;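 active = inhibition above a per-plate cutoff, the mean of that plate's test compounds plus 3 SD, cut at about 27% in these data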
Target sequence (P08912 whole entry, looked up): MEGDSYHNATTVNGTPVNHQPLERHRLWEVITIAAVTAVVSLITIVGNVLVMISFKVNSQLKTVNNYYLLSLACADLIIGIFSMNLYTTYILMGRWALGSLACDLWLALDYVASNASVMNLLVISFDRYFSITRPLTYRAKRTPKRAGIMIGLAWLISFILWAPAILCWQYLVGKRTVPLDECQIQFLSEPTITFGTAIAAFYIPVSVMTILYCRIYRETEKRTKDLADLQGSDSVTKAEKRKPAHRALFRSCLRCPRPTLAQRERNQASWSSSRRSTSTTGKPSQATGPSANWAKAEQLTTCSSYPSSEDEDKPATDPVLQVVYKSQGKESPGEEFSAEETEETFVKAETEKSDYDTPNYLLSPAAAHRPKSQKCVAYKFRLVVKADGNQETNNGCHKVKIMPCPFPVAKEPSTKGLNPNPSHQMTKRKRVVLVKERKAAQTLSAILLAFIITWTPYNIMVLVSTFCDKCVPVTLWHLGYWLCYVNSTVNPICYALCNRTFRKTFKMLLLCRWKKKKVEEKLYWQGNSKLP
M4 ag: agonists of human muscarinic M4 receptor (CHRM4). P08173. CHO-K1 hM4/Gqi5, Fluo-8 calcium fluorescence; vehicle 0%, full acetylcholine response 100%. 0.14% of 360,000 active. activation, % at 3 µM. AID 624127;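 active = activation above the run mean over all test wells plus 3 SD, cut at about 32% in these data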;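 note: peak over basal fluorescence ratio per well then scaled between controls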
CHRM5 agonist: agonists of human muscarinic M5 receptor (CHRM5) | P08912 | 0.19% of 360,000 active | AID 624037 | CHO-K1 hM5 cells, Fluo-8 calcium fluorescence; 0% DMSO wells, 100% maximal acetylcholine response | activation, % at 3 µM;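 active = activation above the run's mean over test compounds plus 3 SD, cut at about 23% in these data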;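 note: signal is peak over basal fluorescence ratio across the kinetic read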
CHRM4 PAM: CHRM4 positive allosteric modulation; P08173; CHO-K1 hM4/Gqi5, Fluo-8 calcium fluorescence, ACh EC20; 0% = ACh EC20, 100% = maximal ACh; activation, % at 3 µM; 0.4% of 360,000 active; AID 624126;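 active = activation above its plate's cutoff, the mean activation of sample wells plus 3 SD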
M5 PAM: CHRM5 positive allosteric modulation; P08912; 0.3% of 360,000 active; activation, % at 3 µM; CHO-K1 hM5, Fluo-8 calcium, ACh EC20 PAM; 0% = ACh EC20, 100% = ACh EC100;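 active = activation above the run cutoff, the mean activation of all test compounds plus 3 SD, cut at about 18% in these data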
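System: CHO-K1 hM5 cells. Reagent: acetylcholine, EC20 level. Compound dosing: single dose, 3 µM nominal final test concentration. Timing: Post-acetylcholine fluorescence recording 140 s. Detection: Fluo-8 calcium fluorescence. Read-out: % activation, ACh-normalized. Benchmarks: ACh EC20 and EC100 wells. Repeats: singlicate, one well per test compound.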
CHRM4 antagonist: blocks acetylcholine activation of human M4 receptor; P08173; CHO-hM4 cells, ACh EC80, Fluo-8 calcium fluorescence; inhibition, % at 3 µM; 0.73% of 360,000 active; AID 624125;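 active = inhibition above its plate's cutoff, the mean inhibition of sample wells plus 3 SD, cut at about 27% in these data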
A number is an active result. A selection: hits, their analogues and other compounds. The true share with any hit is near 1.9%.

Results for COc1cccc(CN(C)C(=O)c2cc(-c3ccc(OC)c(OC)c3)nc3ccccc23)c1 ?
CHRM5 antagonist: 28; M4 ag: inactive; CHRM5 agonist: inactive; CHRM4 PAM: inactive; M5 PAM: inactive; CHRM4 antagonist: 30

Results for COC(=O)[C@]12CCCCC=C1N(CCc1ccc(OC)c(OC)c1)C(=O)[C@H](CC(=O)N1CCC(c3ccccc3)CC1)C2 ?
CHRM5 antagonist: 28; M4 ag: inactive; CHRM5 agonist: inactive; CHRM4 PAM: inactive; M5 PAM: inactive; CHRM4 antagonist: inactive

What do the screens show for `COC(=O)c1ccc(CN2CCCC(CO)(Cc3ccccc3F)C2)cc1` (stereo not drawn)?
CHRM5 antagonist: inactive; M4 ag: inactive; CHRM5 agonist: inactive; CHRM4 PAM: inactive; M5 PAM: inactive; CHRM4 antagonist: inactive

What do the screens show for `O=c1c2ccccc2oc2nc(-c3ccco3)n(Cc3ccccc3)c(=O)c12`?
CHRM5 antagonist: inactive; M4 ag: inactive; CHRM5 agonist: inactive; CHRM4 PAM: inactive; M5 PAM: 37; CHRM4 antagonist: inactive

How did CCCN1C(=O)/C(=C/c2ccc(OCC(=O)OCC)cc2)NC1=S do in these assays?
CHRM5 antagonist: inactive; M4 ag: inactive; CHRM5 agonist: inactive; CHRM4 PAM: inactive; M5 PAM: inactive; CHRM4 antagonist: inactive

What do the screens show for `O=C(Cc1ccc(Cl)cc1)Nc1cccnc1`?
CHRM5 antagonist: inactive; M4 ag: inactive; CHRM5 agonist: inactive; CHRM4 PAM: 28; M5 PAM: inactive; CHRM4 antagonist: inactive

How did O=C(CNC(=O)c1cccc([N+](=O)[O-])c1)NC1CCCc2ccccc21 (stereo not drawn) do in these assays?
CHRM5 antagonist: inactive; M4 ag: inactive; CHRM5 agonist: inactive; CHRM4 PAM: inactive; M5 PAM: inactive; CHRM4 antagonist: inactive

What do the screens show for `COc1cccc(/C=N/NC(=O)Cn2cnc3c2c(=O)n(C)c(=O)n3C)c1OC`?
CHRM5 antagonist: inactive; M4 ag: inactive; CHRM5 agonist: inactive; CHRM4 PAM: inactive; M5 PAM: inactive; CHRM4 antagonist: inactive

Results for O=C(c1ccc(N2CCCC2=O)cc1)N1CCN(c2ccccc2)CC1 ?
CHRM5 antagonist: inactive; M4 ag: inactive; CHRM5 agonist: inactive; CHRM4 PAM: inactive; M5 PAM: 45; CHRM4 antagonist: inactive

How did O=C(C1CCCCC1)N1CCN=C1SCc1cccnc1 do in these assays?
CHRM5 antagonist: inactive; M4 ag: inactive; CHRM5 agonist: inactive; CHRM4 PAM: inactive; M5 PAM: inactive; CHRM4 antagonist: inactive

Results for Cc1cc(OCC(=O)NCC2CCC(C(=O)O)CC2)c2c(C)c(Cc3ccccc3)c(=O)oc2c1 (stereo not drawn) ?
CHRM5 antagonist: inactive; M4 ag: inactive; CHRM5 agonist: inactive; CHRM4 PAM: inactive; M5 PAM: inactive; CHRM4 antagonist: inactive

Results for O=C(NC1CCCCC1)C1CC(=O)N(Cc2ccccc2)C1 (stereo not drawn) ?
CHRM5 antagonist: inactive; M4 ag: inactive; CHRM5 agonist: inactive; CHRM4 PAM: inactive; M5 PAM: inactive; CHRM4 antagonist: inactive

How did CN(C)CCCN(C(=O)c1cc(Cl)sc1Cl)c1nc2cc3c(cc2s1)OCO3 do in these assays?
CHRM5 antagonist: 42.2; M4 ag: inactive; CHRM5 agonist: inactive; CHRM4 PAM: inactive; M5 PAM: inactive; CHRM4 antagonist: 62.5

How did COc1cccc(N2CCN(CC(=O)Nc3ccc(-n4cnnn4)cc3)CC2)c1 do in these assays?
CHRM5 antagonist: inactive; M4 ag: inactive; CHRM5 agonist: inactive; CHRM4 PAM: inactive; M5 PAM: inactive; CHRM4 antagonist: inactive

How did CS(=O)(=O)N(CC(=O)N1CCCC1)c1cccc(Cl)c1 do in these assays?
CHRM5 antagonist: inactive; M4 ag: inactive; CHRM5 agonist: inactive; CHRM4 PAM: inactive; M5 PAM: 28; CHRM4 antagonist: inactive

How did COc1cc(Cl)ccc1OC1(C)CCN(Cc2ccc(-c3ccccn3)cc2)C1 (stereo not drawn) do in these assays?
CHRM5 antagonist: inactive; M4 ag: inactive; CHRM5 agonist: inactive; CHRM4 PAM: inactive; M5 PAM: inactive; CHRM4 antagonist: inactive

How did COc1ccc(-c2ccc(C(=O)NCc3ccncc3)c3occc23)c(C)c1 do in these assays?
CHRM5 antagonist: 32; M4 ag: inactive; CHRM5 agonist: inactive; CHRM4 PAM: inactive; M5 PAM: inactive; CHRM4 antagonist: inactive

How did O=c1[nH]c(C2CCN(S(=O)(=O)c3ccc4c(c3)OCCO4)CC2)nc2c1nnn2Cc1cccc(F)c1 do in these assays?
CHRM5 antagonist: inactive; M4 ag: inactive; CHRM5 agonist: inactive; CHRM4 PAM: inactive; M5 PAM: inactive; CHRM4 antagonist: 79.2

What do the screens show for `O=C(NCCCN1CCOCC1)c1ccc2c(c1)N(Cc1cccc(Cl)c1)C(=O)CS2`?
CHRM5 antagonist: inactive; M4 ag: inactive; CHRM5 agonist: inactive; CHRM4 PAM: inactive; M5 PAM: inactive; CHRM4 antagonist: 36

How did CN(C)c1ccc(NC(=O)CN2CCC(N3CCCCC3)CC2)cc1 do in these assays?
CHRM5 antagonist: inactive; M4 ag: inactive; CHRM5 agonist: inactive; CHRM4 PAM: inactive; M5 PAM: 23.6; CHRM4 antagonist: inactive

What do the screens show for `S=C1NCN(Cc2ccccc2)CN1C1CCCCC1`?
CHRM5 antagonist: inactive; M4 ag: inactive; CHRM5 agonist: inactive; CHRM4 PAM: inactive; M5 PAM: 21; CHRM4 antagonist: inactive

How did O=C(CNCC1(N2CCOCC2)CCCCC1)Nc1ccc(Cl)cc1 do in these assays?
CHRM5 antagonist: inactive; M4 ag: inactive; CHRM5 agonist: inactive; CHRM4 PAM: inactive; M5 PAM: 18; CHRM4 antagonist: inactive

What do the screens show for `Cc1ccc(Oc2ccc(OCC(=O)Nc3ccncc3)cc2)cc1`?
CHRM5 antagonist: 34; M4 ag: inactive; CHRM5 agonist: inactive; CHRM4 PAM: inactive; M5 PAM: inactive; CHRM4 antagonist: inactive

How did CN1C[C@@H]2C(c3ccccc3)C3(c4ccccc4)CC2(C3)[C@H]1c1ccccc1 (stereo partly drawn) do in these assays?
CHRM5 antagonist: inactive; M4 ag: inactive; CHRM5 agonist: inactive; CHRM4 PAM: inactive; M5 PAM: inactive; CHRM4 antagonist: 45

How did O=C1/C(=C\c2cccc(O)c2O)SC(=S)N1Cc1ccccc1 do in these assays?
CHRM5 antagonist: inactive; M4 ag: inactive; CHRM5 agonist: inactive; CHRM4 PAM: inactive; M5 PAM: inactive; CHRM4 antagonist: inactive

Results for Cc1sc2nc(C3CC3)nc(N3CCN(C(=O)c4ccc(F)cc4)CC3)c2c1C ?
CHRM5 antagonist: inactive; M4 ag: inactive; CHRM5 agonist: inactive; CHRM4 PAM: 18.2; M5 PAM: inactive; CHRM4 antagonist: inactive

Results for Cc1ccccc1C(=O)N=c1ccn(-c2nc3ccccc3nc2NS(=O)(=O)c2ccccc2)cc1 ?
CHRM5 antagonist: inactive; M4 ag: inactive; CHRM5 agonist: inactive; CHRM4 PAM: inactive; M5 PAM: inactive; CHRM4 antagonist: inactive
